Assay outcomes from PubChem.
Compounds with a hit are over-represented: about 2.1% of the library has one in this group of screens.
Ins promoter up: MIN6 insulin promoter up-regulation | MIN6 insulin promoter-GFP reporter, high-content imaging; hits give high values | z-score at 5 µM | 190,000 tested, 0.3% active | AID 1625;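 active = z-score above 3 at 5 µM with at least 500 cells counted in the well; inconclusive = wells under 500 cells, flagged as cytotoxic or low count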
Insulin prom inh: TRM-6 insulin promoter activity inhibition. TRM-6 cells (human fetal islet line), insulin promoter-eGFP reporter, imaging; reporter expression induced with tamoxifen. inhibition, % at 2 µM. 130,000 tested, 0.9% active;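 active = inhibition above the mean plus 3 SD, with well images judged a real hit on visual review, cut at about 60% in these data, passing the limit was not always enough; inconclusive = inhibition over the cutoff but images rejected on review; inactive = inhibition not above the cutoff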
Dynein cargo inh: blocks dynein driven cargo transport along microtubules. 3617.4 mouse cells, GR-EGFP nuclear translocation imaging; test concentration mostly 20 µM; stimulated with dexamethasone, 1 µM; hits give low values. z-score, hits read low. 220,000 tested, 0.47% active;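 active = plate z-score of nuclear minus cytoplasmic receptor signal below a set negative limit, without overly bright fluorescence or cell loss, cut at about -3.5 in these data, passing the limit was not always enough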;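 also: z-score of nuclear minus cytoplasmic ring GR-EGFP intensity difference per well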
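Buffer or medium: tetracycline-free induction medium containing charcoal-stripped FBS / Reagent: dexamethasone agonist, 1.0 µM final, for 30 min / Technique: automated 10x imaging of fixed Hoechst-stained cells / Times: induction 48 h, compound 1 h, agonist 30 min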
PERK inhibitor: inhibitors of human PERK kinase; inhibition, % at 5.6 µM; CHO PERK-DD fusion, SEAP luminescence translation reporter; Q9NZJ5; 220,000 tested, 0.17% active;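 active = inhibition above the mean inhibition of all tested compounds plus 3 SD, set separately per screening campaign, cut at about 2.9% in these data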;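 also: PERK kinase domain activated by AP20187 dimerizer at 100 nM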
Target sequence (Q9NZJ5 whole entry, looked up, the tested form may be a part): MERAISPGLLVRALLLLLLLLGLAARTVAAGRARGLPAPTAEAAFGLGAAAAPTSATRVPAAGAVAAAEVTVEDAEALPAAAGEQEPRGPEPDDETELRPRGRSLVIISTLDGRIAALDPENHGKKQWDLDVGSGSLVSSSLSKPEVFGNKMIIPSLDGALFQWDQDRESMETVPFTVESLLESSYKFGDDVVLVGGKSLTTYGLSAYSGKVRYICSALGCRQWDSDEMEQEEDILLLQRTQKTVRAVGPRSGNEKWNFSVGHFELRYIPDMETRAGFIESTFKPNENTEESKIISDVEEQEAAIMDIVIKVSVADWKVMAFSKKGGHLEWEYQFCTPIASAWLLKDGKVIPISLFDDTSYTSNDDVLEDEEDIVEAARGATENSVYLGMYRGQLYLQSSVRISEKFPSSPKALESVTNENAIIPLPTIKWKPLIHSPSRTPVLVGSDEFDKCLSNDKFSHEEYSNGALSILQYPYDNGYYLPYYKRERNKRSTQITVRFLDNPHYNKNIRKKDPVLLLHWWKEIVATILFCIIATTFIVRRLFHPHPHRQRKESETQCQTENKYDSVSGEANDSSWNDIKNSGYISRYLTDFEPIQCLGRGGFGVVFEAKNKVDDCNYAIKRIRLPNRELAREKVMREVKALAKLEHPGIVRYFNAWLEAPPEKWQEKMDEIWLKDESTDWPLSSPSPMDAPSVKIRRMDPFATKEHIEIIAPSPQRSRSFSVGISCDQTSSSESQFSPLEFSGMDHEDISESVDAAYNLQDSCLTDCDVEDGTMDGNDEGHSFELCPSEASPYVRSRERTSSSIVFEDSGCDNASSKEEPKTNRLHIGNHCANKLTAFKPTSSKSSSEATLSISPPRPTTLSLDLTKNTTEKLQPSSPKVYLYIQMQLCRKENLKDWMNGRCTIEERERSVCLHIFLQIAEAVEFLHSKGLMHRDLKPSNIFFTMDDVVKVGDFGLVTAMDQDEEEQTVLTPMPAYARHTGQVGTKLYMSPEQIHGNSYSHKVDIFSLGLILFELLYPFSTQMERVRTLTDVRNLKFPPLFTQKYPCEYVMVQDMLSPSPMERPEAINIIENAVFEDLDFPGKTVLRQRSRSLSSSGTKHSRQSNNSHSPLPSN
Autophagy mod: alters autophagy in cells; 190,000 tested, 0.98% active; calls only at 10 µM (by protocol); AID 463193; MEF GFP-LC3 puncta imaging; test concentration mostly 10 µM;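 active = percentage of spot-positive cells more than 3 SD above its plate mean, without a fluorescence outlier flag or 80% toxicity; inconclusive = no clear call, values can overlap the other calls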
Dynein confirm: dynein cargo transport inhibition, confirmation; 1,000 tested, 69% active; 3617.4 GR-EGFP nuclear translocation imaging, dexamethasone-induced; AID 463116; calls only at 20 µM; shares compounds with Dynein cargo inh;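 active = inhibition of receptor movement into the nucleus at or above a set limit in both runs, with normal cell brightness and cell count; inconclusive = limit reached in only one run, brightness and count normal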;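 also: dexamethasone at 1 µM final in well for 30 min; nuclear minus cytoplasmic GR-EGFP mean intensity difference in channel 2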
Each line names hits and unclear results; the compound was inactive in the other large screens (follow-up assays come after a bar, where shown).

O=C(O)C[C@@H]1C(=O)O[C@@H]2C(COC(=O)c3cc(O)c(O)c(O)c3)O[C@@H](OC(=O)c3cc(O)c(O)c(O)c3)[C@@H](OC(=O)c3cc(O)c(O)c4c3[C@H]1[C@H](O)C(=O)O4)[C@H]2OC(=O)c1cc(O)c(O)c(O)c1 (stereo not given in full)	none (no result: Ins promoter up, Insulin prom inh, PERK inhibitor, Autophagy mod)
CC(=O)Nc1ccc(SC[C@H](c2ccccc2)N2CCN(CCc3ccccc3)CCC2=O)cc1	Dynein cargo inh -4.7 (no result: Ins promoter up, Insulin prom inh, PERK inhibitor, Autophagy mod) | Dynein confirm inactive
COc1ccc(OC)c(S(=O)(=O)Nc2ccc(O)c3ccccc23)c1	Dynein cargo inh -4.2 | Dynein confirm inactive
CCN(CC)S(=O)(=O)c1ccc(N2CCCCC2)c(NC(=O)/C(C#N)=C/c2ccc(OC)cc2)c1	none
Cc1ccc(S(=O)(=O)C2(C(=O)NCc3ccc4c(c3)OCO4)CC2)cc1	none (no result: Insulin prom inh)
CCCN1C(=O)c2cccc3c(N4CCCCC4)ccc(c23)C1=O	Autophagy mod active (no result: Ins promoter up)
Cc1ccccc1-n1ncc2c(SCC(=O)NCc3cccs3)ncnc21	Ins promoter up 3.6
CS(=O)(=O)c1ncc(Cl)c(C(=O)Nc2ccc3ccccc3c2)n1	Dynein cargo inh -4.2 | Dynein confirm active
COc1cccc(/C=N/NC(=O)C(=O)N2CCCC2)c1O	none (no result: Insulin prom inh)
CCc1cccc2cc3c(N)c(C(=O)Nc4ccc(S(=O)(=O)N5CCCC5)cc4)sc3nc12	Autophagy mod active (no result: Ins promoter up) | Dynein confirm inactive
Nc1nc2c(s1)COc1ccccc1-2	none (no result: Insulin prom inh)
CC(C)c1nc2sc(C(=O)O)c(N)c2c2c1CCCC2	none (no result: Ins promoter up, Insulin prom inh, Autophagy mod)
COc1ccc2oc(=O)c(-c3nnc(NCc4ccco4)s3)cc2c1	Autophagy mod active (no result: Insulin prom inh)
Cc1nn(C)cc1CNC(=O)C1C2CCC(O2)C1C(=O)O (stereo not given)	none (no result: Insulin prom inh)
C=C(C)CSc1nc2nc(C)c(Br)cc2[nH]1	Insulin prom inh 79
CC(C)CC(=O)/C=C/n1c(=S)oc2ccccc21	Dynein cargo inh -4 | Dynein confirm active
CCN1CCN(c2ccc(NC(=O)c3ccc([N+](=O)[O-])o3)cc2Cl)CC1	Dynein cargo inh -4.2 | Dynein confirm active
Cc1cc(/C=C2\Sc3ccccc3N2C)cc(C)[n+]1CC1CCCO1 (stereo not given)	Ins promoter up inconclusive, Autophagy mod active (no result: Insulin prom inh) | Dynein confirm inactive
Cc1ccccc1OCc1nc(-c2ccc(NC(=O)c3ccco3)cc2)no1	none
Cc1ccccc1CS(=O)(=O)c1nnc([C@H](Cc2ccccc2)NC(=O)OC(C)(C)C)o1	Insulin prom inh 78, Dynein cargo inh -5.5 | Dynein confirm active
CCN(Cc1ccc(OC)c(F)c1)C(=O)CCl	Dynein cargo inh -4.3 (no result: Ins promoter up, Insulin prom inh) | Dynein confirm inconclusive
COc1cccc(-n2nnnc2S(C)(=O)=O)c1	Dynein cargo inh -4.5 (no result: Ins promoter up) | Dynein confirm active
O=C(/C=C/c1ccccn1)c1cc(Br)ccc1O	Dynein cargo inh -4.8 (no result: Insulin prom inh, Autophagy mod) | Dynein confirm active
O=C1C2C3C=CC(C3)C2C(=O)N1CCc1ccccc1 (stereo not given)	Ins promoter up 3.3
CC(=O)/C=C/n1c(=S)oc2ccccc21	Dynein cargo inh -4.1, Autophagy mod active | Dynein confirm active
CCOC(=O)CC1C(=O)NCCN1S(=O)(=O)c1ccc(OC)cc1 (stereo not given)	none
O=C1CCN(CCc2ccccc2)CCN1[C@H](CSc1ccc(Br)cc1)c1ccccc1	none (no result: Ins promoter up, Insulin prom inh, PERK inhibitor, Autophagy mod)
O=C1c2ccccc2C(=O)N1CC(O)CNc1ccc(Br)cc1 (stereo not given)	Insulin prom inh 72
COC(=O)CSc1nc2nc(C)c(Br)cc2[nH]1	none
CC(C)N=c1scc(-c2cccs2)n1/N=C/c1ccc(O)c(O)c1O	Dynein cargo inh -4.2 | Dynein confirm active
CN1CC=C2C(C#N)=C(N)C(C#N)(C#N)C(Cc3ccccc3)C2C1 (stereo not given)	Autophagy mod inconclusive (no result: Ins promoter up) | Dynein confirm inactive
CCCCCCCCNC1=CC(=O)CC(C)(C)C1	none (no result: Ins promoter up, Insulin prom inh, Autophagy mod)
C/C(=N\NC(=O)c1cc(C(C)C)[nH]n1)c1ccco1	Autophagy mod active
O=c1[nH]c(CN2CCN(S(=O)(=O)c3ccccc3C(F)(F)F)CC2)nc2sc3c(c12)CCCC3	none
COc1ccc(N=C2S/C(=C\c3ccc(N4CCOCC4)o3)C(=O)N2CCc2c[nH]c3ccccc23)cc1	Autophagy mod active (no result: Ins promoter up) | Dynein confirm active
O=Cc1s/c(=N\S(=O)(=O)c2ccccc2)n(CCCCl)c1Cl	Dynein cargo inh -5.7 (no result: Insulin prom inh) | Dynein confirm active
Cn1c(CSCc2ccccc2)nnc1SCC(=O)Nc1ccc(C(=O)O)cc1	none (no result: Insulin prom inh)
CN(C)CCCN(C(=O)CCOc1ccccc1)c1nc2c(F)cccc2s1	Dynein cargo inh -7.9 (no result: Insulin prom inh) | Dynein confirm active
CCCN(CCC)C(=O)c1cc([N+](=O)[O-])cc2c1-c1ccc([N+](=O)[O-])cc1C2=C(C#N)C#N	Dynein cargo inh -4.6 (no result: Insulin prom inh, Autophagy mod) | Dynein confirm active
Cc1ccc(OCC(=O)NNC(=O)C2CCCO2)c(C)c1 (stereo not given)	none (no result: Insulin prom inh)
Clc1ncnc2scc(-c3ccc(Br)cc3)c12	Dynein cargo inh -4.5 | Dynein confirm active
COc1cccc(N=c2oc3ccccc3cc2-c2nc3ccccc3[nH]2)c1	Insulin prom inh 83
CCn1nc(C)cc1C(=O)Sc1ccc(Cl)cc1Cl	none (no result: Insulin prom inh, Autophagy mod)
O=C1COc2ccc(C(=O)c3ccccc3C(=O)NCc3ccccc3)cc2N1	none (no result: Insulin prom inh)
COc1ccc(-c2cc(C(F)(F)F)nc(S(=O)(=O)CCCC(=O)Nc3cccc(O)c3)n2)cc1OC	Dynein cargo inh -5.6 (no result: Insulin prom inh) | Dynein confirm active
CCOC(=O)c1c(CSc2ccc(C)cc2)oc2ccc(O)cc12	none
Cc1[nH]c2ccccc2c(=O)c1C(=O)/C=C/c1ccccc1	Dynein cargo inh -6 (no result: Insulin prom inh, Autophagy mod) | Dynein confirm active
Cc1[nH]n(C(N)=S)c(=O)c1N=Nc1ccc2ccccc2c1	none (no result: Insulin prom inh)
Cc1ccc(C(C[N+](=O)[O-])Sc2ccc(N)cc2)cc1 (stereo not given)	Dynein cargo inh -6.7 (no result: Insulin prom inh, Autophagy mod) | Dynein confirm active
COCCNC(=O)/C(C#N)=C/C=C/c1ccccc1[N+](=O)[O-]	Dynein cargo inh -3.5 (no result: Insulin prom inh) | Dynein confirm active
Cc1nn(C(=O)c2ccco2)c(C)c1Br	Insulin prom inh 67 (no result: Ins promoter up)
N#C/C(=C\c1cccc([N+](=O)[O-])c1)C(=O)NCc1ccc(Cl)cc1	Dynein cargo inh -6.8 (no result: Insulin prom inh) | Dynein confirm active
COC(=O)c1cn(NC(=O)C2COc3ccccc3O2)c(=O)c2ccccc12 (stereo not given)	none (no result: Insulin prom inh)
CCOc1ccc2nc(SC3CC(=O)N(c4ccc(OC)cc4OC)C3=O)sc2c1 (stereo not given)	Dynein cargo inh -4.9 | Dynein confirm active
Nc1ccc(Sc2ccc([N+](=O)[O-])cc2)cc1	none
CCC(=O)N1CCN(c2ccc(NC(=O)c3ccc([N+](=O)[O-])o3)cc2Cl)CC1	Dynein cargo inh -5 (no result: Insulin prom inh) | Dynein confirm active
Cc1nnc(Sc2nc3ccccc3o2)c2ccccc12	none
Cc1[nH]c2ccccc2c1/C=C/C(=O)c1ccccc1	none
Cn1cc(C(=O)CCl)c2ccccc21	Dynein cargo inh -4.8 (no result: Insulin prom inh) | Dynein confirm active
Cc1nnc(NC(=O)CSc2ccc3nnc(-c4cccnc4)n3n2)s1	none
CCOc1cccc2cc(C(N)=O)c(=N)oc12	none (no result: Insulin prom inh, Autophagy mod)
CCCN1C(=O)/C(=C/c2c(NCCCOCC)nc3c(C)cccn3c2=O)SC1=S	Ins promoter up 5.7, Autophagy mod active
Cc1c(C#N)c(NC(=O)CCl)n(Cc2cccs2)c1C	Dynein cargo inh -5.2 (no result: Insulin prom inh) | Dynein confirm active
O=c1c2ccc([N+](=O)[O-])cc2ncn1CCOc1ccccc1	none (no result: Insulin prom inh)
COc1cc(C(=O)NCCN2CCCC2)cc(OC)c1OC	Autophagy mod active
O=C(CCCN1C(=O)c2ccccc2C1=O)Nc1nncs1	none
COc1ccc(-c2c(C#N)c(N)nc3sc(C(=O)c4ccccc4)c(N)c23)cc1	none | Dynein confirm inactive
O=C1/C(=C/c2cccc(Br)c2)SC(=S)N1/N=C/c1cc([N+](=O)[O-])ccc1O	none (no result: Insulin prom inh, Autophagy mod)
